According to ChEMBL document CHEMBL1137768, “Synthesis and in vitro anti Mycobacterium tuberculosis activity of a series of phthalimide derivatives” (Bioorg Med Chem, 2009):
In brackets after ≈: the same amount, converted by molar mass.

How the values were obtained:
[1] = system: Mycobacterium tuberculosis; assay: Antimycobacterial activity against Mycobacterium tuberculosis H37Rv ATCC 27294 after 7 days by Microplate Alamar blue assay; format: functional; conditions: H37Rv ATCC 27294, 168 h
How it was run: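 DMSO stocks diluted in Middlebrook 7H9 with OADC to final 0.15–250 µg/mL. Inoculum matched to McFarland No. 1, diluted 1:25, then added with compound in 96-well plates. Triplicates incubated 7 days at 37 °C, then resazurin added. Fluorescence read at 530/590 nm. MIC = lowest concentration giving 90% growth inhibition. Isoniazid standard run each time.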

[2] = system: J774; assay: Cytotoxicity against mouse J774 cells after 24 hrs; format: cell-based; conditions: J774, 24 h
How it was run: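 J774 cells kept in RPMI with 10% FBS at 37 °C, 5% CO2, then seeded and allowed to adhere for 24 h. Exposed 24 h to compound at 625 down to 0.6 (twofold series). Resazurin added for 6 h and fluorescence read at 530/590 nm. IC50 taken as concentration giving 50% viability relative to control.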

## O=C1c2ccccc2C(=O)N1c1ccc(S(=O)(=O)Nc2ccccn2)cc1
[1]
  MIC: > 250 µg/mL

## Nc1ccc(S(=O)(=O)c2ccc(N3C(=O)c4ccccc4C3=O)cc2)cc1
[1]
  MIC: 7.8 µg/mL (≈ 20.6 µM)
[2]
  IC50: 312 µg/mL (≈ 826 µM)

## N=C(N)NS(=O)(=O)c1ccc(N2C(=O)c3ccccc3C2=O)cc1
[1]
  MIC: 125 µg/mL (≈ 363 µM)

## O=C1c2ccccc2C(=O)N1c1ccc(S(=O)(=O)c2ccc(N3C(=O)c4ccccc4C3=O)cc2)cc1
[1]
  MIC: > 250 µg/mL

## Cc1ccnc(NS(=O)(=O)c2ccc(N3C(=O)c4ccccc4C3=O)cc2)n1
[1]
  MIC: > 250 µg/mL

## NS(=O)(=O)c1ccc(N2C(=O)c3ccccc3C2=O)cc1
[1]
  MIC: > 250 µg/mL

## O=C(NN1C(=O)c2ccccc2C1=O)c1ccncc1
[1]
  MIC: 5 µg/mL (≈ 18.7 µM)
[2]
  IC50: 625 µg/mL (≈ 2340 µM)

## O=C1c2ccccc2C(=O)N1c1ccc(S(=O)(=O)Nc2ncccn2)cc1
[1]
  MIC: 3.9 µg/mL (≈ 10.3 µM)
[2]
  IC50: 312 µg/mL (≈ 822 µM)

## NNC(=O)c1ccncc1 [ISONIAZID]
[1]
  MIC: 0.02 µg/mL (≈ 0.146 µM)

## Cc1cc(NS(=O)(=O)c2ccc(N3C(=O)c4ccccc4C3=O)cc2)no1
[1]
  MIC: 125 µg/mL (≈ 326 µM)

## COc1cnc(NS(=O)(=O)c2ccc(N3C(=O)c4ccccc4C3=O)cc2)nc1
[1]
  MIC: > 250 µg/mL

## Cc1cc(C)nc(NS(=O)(=O)c2ccc(N3C(=O)c4ccccc4C3=O)cc2)n1
[1]
  MIC: > 250 µg/mL
